In ChEMBL document CHEMBL1240366, “Blockade of X4-tropic HIV-1 cellular entry by GSK812397, a potent noncompetitive CXCR4 receptor antagonist” (Antimicrob Agents Chemother, 2010):
The source made the active and inactive calls. The rule behind the calls is not given here.

Assays:
[1] = tested on: Human immunodeficiency virus 1; assay: Antiviral activity against HIV1 isolate 05-121802 assessed as inhibition of viral replication after 7 days by scintillation counting; type: functional, organism-based; settings: Human immunodeficiency virus 1, isolate 05-121802, 168 h
[2] = Volume of distribution at steady state in monkey at 1 mg/kg, iv administered as single dose after 24 hrs by liquid chromatography-mass spectroscopy; type: ADME, organism-based, Macaca mulatta; parameters: dose 1 mg/kg, route intravenous; settings: rhesus monkey, in vivo, read-out: Vdss
[3] = tested on: Human immunodeficiency virus 1; assay: Antiviral activity against HIV1 isolate 05-121799 assessed as inhibition of viral replication after 7 days by scintillation counting; type: functional, organism-based; settings: Human immunodeficiency virus 1, isolate 05-121799, 168 h
Cytochrome P450 3A4 = Cytochrome P450 3A4 (Homo sapiens, UniProt P08684); assay: Inhibition of CYP3A4 up to 30 uM; type: ADME
[4] = tested on: Human immunodeficiency virus 1; assay: Antiviral activity against HIV1 isolate 05-121774 assessed as inhibition of viral replication after 7 days by scintillation counting; type: functional, organism-based; settings: Human immunodeficiency virus 1, isolate 05-121774, 168 h
[5] = Oral bioavailability in dog at 3 mg/kg administered as single dose after 24 hrs by liquid chromatography-mass spectroscopy; type: ADME, organism-based, Canis lupus familiaris; settings: in vivo
[6] = tested on: Human immunodeficiency virus 1; assay: Antiviral activity against HIV1 isolate 05-121772 assessed as inhibition of viral replication after 7 days by scintillation counting; type: functional, organism-based; settings: Human immunodeficiency virus 1, isolate 05-121772, 168 h
[7] = molecular target: C-X-C chemokine receptor type 4 (Homo sapiens) (UniProt P61073); assay: Antagonist activity at human CXCR4 expressed in HEK293 cells assessed as inhibition of SDF1-induced increase in intracellular calcium level treated 15 mins before agonist challenge measured after 1 hr by FLIPR assay relative to control; type: functional, cell-based
Outline: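 HEK-293 cells transiently transduced by BacMam with CXCR4 (MOI 50) and chimeric Gqi5 (MOI 12.5), plated 40,000 per well, left 24 h at 37°C for expression. Cells then loaded with calcium dye in DMEM/F-12 containing 2.5 mM probenecid and 0.1% BSA for 1 h at 37°C. Intracellular calcium read by FLIPR. For antagonism, compound was added 15 min before SDF-1, used at an EC80 concentration.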

[8] = molecular target: C-X-C chemokine receptor type 4 (Homo sapiens) (UniProt P61073); assay: Noncompetitive antagonist activity at human CXCR4 expressed in HEK293 cells assessed as inhibition of SDF1-induced increase in intracellular calcium level treated 15 mins before agonist challenge measured after 1 hr by FLIPR assay; type: functional, cell-based
[9] = tested on: Human immunodeficiency virus 1; assay: Antiviral activity against HIV1 isolate 05-121795 assessed as inhibition of viral replication after 7 days by scintillation counting; type: functional, organism-based; settings: Human immunodeficiency virus 1, isolate 05-121795, 168 h
[10] = tested on: Human immunodeficiency virus 1; assay: Antiviral activity against HIV1 isolate 05-121782 assessed as inhibition of viral replication after 7 days by scintillation counting; type: functional, organism-based; settings: Human immunodeficiency virus 1, isolate 05-121782, 168 h
[11] = tested on: Human immunodeficiency virus 1; assay: Antiviral activity against HIV1 isolate 05-121794 assessed as inhibition of viral replication after 7 days by scintillation counting; type: functional, organism-based; settings: Human immunodeficiency virus 1, isolate 05-121794, 168 h
[12] = Volume of distribution at steady state in rat at 1 mg/kg, iv administered as single dose after 24 hrs by liquid chromatography-mass spectroscopy; type: ADME, organism-based; parameters: dose 1 mg/kg, route intravenous; settings: in vivo, read-out: Vdss
[13] = tested on: Human immunodeficiency virus 1; assay: Antiviral activity against HIV1 isolate 05-121780 assessed as inhibition of viral replication after 7 days by scintillation counting; type: functional, organism-based; settings: Human immunodeficiency virus 1, isolate 05-121780, 168 h
Cytochrome P450 2C9 = Cytochrome P450 2C9 (Homo sapiens, UniProt P11712); assay: Inhibition of CYP2C9 up to 30 uM; type: ADME
Sequence of Cytochrome P450 2C9 (P11712 whole entry): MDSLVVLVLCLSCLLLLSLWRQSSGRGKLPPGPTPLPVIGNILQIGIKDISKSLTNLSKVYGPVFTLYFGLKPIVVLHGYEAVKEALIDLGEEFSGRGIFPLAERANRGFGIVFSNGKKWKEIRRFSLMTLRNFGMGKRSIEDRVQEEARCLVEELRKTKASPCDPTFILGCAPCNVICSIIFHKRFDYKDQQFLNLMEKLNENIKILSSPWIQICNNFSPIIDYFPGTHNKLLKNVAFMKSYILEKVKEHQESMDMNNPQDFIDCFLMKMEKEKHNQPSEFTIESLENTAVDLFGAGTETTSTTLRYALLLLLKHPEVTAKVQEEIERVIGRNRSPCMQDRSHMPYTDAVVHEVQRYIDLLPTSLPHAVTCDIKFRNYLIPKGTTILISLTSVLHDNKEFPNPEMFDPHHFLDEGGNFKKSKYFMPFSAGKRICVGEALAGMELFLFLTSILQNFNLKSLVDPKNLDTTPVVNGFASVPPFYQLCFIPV

Sequence of C-X-C chemokine receptor type 4 (Homo sapiens) (P61073 whole entry): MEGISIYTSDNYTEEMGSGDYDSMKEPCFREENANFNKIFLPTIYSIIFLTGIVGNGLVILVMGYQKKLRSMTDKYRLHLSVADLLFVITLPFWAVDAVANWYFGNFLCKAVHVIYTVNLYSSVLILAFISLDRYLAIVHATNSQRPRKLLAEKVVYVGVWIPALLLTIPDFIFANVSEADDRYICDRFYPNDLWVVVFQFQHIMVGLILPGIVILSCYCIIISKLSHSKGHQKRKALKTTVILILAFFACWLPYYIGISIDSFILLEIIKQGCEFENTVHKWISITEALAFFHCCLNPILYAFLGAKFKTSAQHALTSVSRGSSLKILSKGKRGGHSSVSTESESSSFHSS
Sequence of Cytochrome P450 3A4 (P08684 whole entry): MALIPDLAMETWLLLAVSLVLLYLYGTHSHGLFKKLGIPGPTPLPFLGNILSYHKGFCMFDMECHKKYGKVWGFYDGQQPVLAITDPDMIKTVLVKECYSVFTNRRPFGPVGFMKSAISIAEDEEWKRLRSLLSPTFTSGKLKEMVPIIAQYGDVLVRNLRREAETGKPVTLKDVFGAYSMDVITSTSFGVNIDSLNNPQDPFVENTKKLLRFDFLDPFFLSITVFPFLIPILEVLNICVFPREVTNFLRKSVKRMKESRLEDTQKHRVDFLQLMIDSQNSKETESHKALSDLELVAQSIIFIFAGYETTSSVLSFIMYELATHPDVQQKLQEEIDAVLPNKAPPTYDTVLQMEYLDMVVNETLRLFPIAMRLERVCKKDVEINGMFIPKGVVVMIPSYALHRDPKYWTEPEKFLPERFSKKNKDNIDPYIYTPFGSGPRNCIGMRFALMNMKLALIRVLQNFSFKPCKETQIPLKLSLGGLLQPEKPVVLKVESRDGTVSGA

IC50 [1]: 1 nM
Vd [2]: 5.9 L/kg
IC50 [3]: 1 nM
inhibition (INH) (Cytochrome P450 3A4): Not Active
IC50 [4]: 1 nM
bioavailability [5]: 21%
IC50 [6]: 1 nM
inhibition [7]: 110%
Activity [8]: Active
IC50 [9]: 1 nM
IC50 [10]: 1 nM
IC50 [11]: 1 nM
Vd [12]: 2.1 L/kg
IC50 [13]: 1 nM
inhibition (INH) (Cytochrome P450 2C9): Not Active
SMILES: CN1CCN(c2cccc3nc(CN(C)[C@H]4CCCc5cccnc54)c(CO)n23)CC1
